Results on 14 molecules are retold here after ChEMBL document CHEMBL1629489, “Novel 6-[(hetero)arylamino]thieno[3,2-b]pyridines: synthesis and antitumoral activities” (2010).

Type in all cases: functional
The nature of experiment [1]: Growth inhibition of human A375-C5 cells after 48 hrs by sulforhodamine B assay. Conditions: A375-C5, 48 h. An outline of the steps: (§1)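 Adherent cells in RPMI-1640 with 5% heat-inactivated FBS, 2 mM glutamine and penicillin/streptomycin at 37 °C and 5% CO₂. Plated at 1.5 × 10⁵ cells/mL (MCF-7) or 0.75 × 10⁵ cells/mL (A375-C5, NCI-H460), then incubated 24 h. Exposed 48 h to five serial dilutions from DMSO stocks (≤0.25% DMSO). SRB staining, absorbance at 492 nm. GI50 is the mean ± SEM of three independent duplicate experiments.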

A further experiment has as its system NCI-H460. Briefly: Growth inhibition of human NCI-H460 cells after 48 hrs by sulforhodamine B assay. Conditions: NCI-H460, 48 h. An outline of the steps: as §1
(In SRB staining, fixed cells bind dye roughly in proportion to their protein.)

The next experiment concerns MCF7. The experiment can be described thus: Growth inhibition of human MCF7 cells after 48 hrs by sulforhodamine B assay. Conditions: MCF7, 48 h. In a few lines:
as §1

One may read the GI50 as the concentration at which growth is held to half of that of the control. High values mean lower sensitivity of the cells, low ones greater sensitivity of the cells. For `COC(=O)c1sc2cc(Nc3ccc(OC)c(OC)c3)cnc2c1N`, the GI50 stood at 26.3 µM in experiment [1], 26.2 µM with NCI-H460 and 30 µM in the experiment on MCF7.
Consider `COC(=O)c1sc2cc(Nc3ccc(OC)cc3)cnc2c1N`, for which the GI50 in experiment [1] was more than 150 µM; in the experiment with NCI-H460 it was 95 µM; with MCF7, 124 µM.
Turning to `COC(=O)c1sc2cc(Nc3ccc(OC)cc3OC)cnc2c1N`, the GI50 was 27.3 µM in experiment [1], 26.3 µM in the experiment on NCI-H460 and 26.3 µM with MCF7.
As for `COC(=O)c1sc2cc(Nc3cc(OC)cc(OC)c3)cnc2c1N`, the GI50 (in experiment [1]; in the experiment on NCI-H460; in the experiment with MCF7) was more than 150 µM each time.
Consider `COC(=O)c1sc2cc(Nc3cc(OC)ccc3Cl)cnc2c1N`, for which the results for the 50% growth inhibitory concentration (GI50) (in experiment [1]; in the experiment on NCI-H460; with MCF7) were 25.8 µM, 21.7 µM and 22.1 µM, respectively.
In the same order, the values of `COC(=O)c1sc2cc(Nc3ccccc3Br)cnc2c1N` are 34.1 µM, 30.9 µM and 28.9 µM.
For `COC(=O)c1sc2cc(Nc3ccc(F)cc3Br)cnc2c1N`, in that order: 34 µM, 31.3 µM and 28.9 µM.
In the same order, the values of `COC(=O)c1sc2cc(Nc3nc4ccccc4s3)cnc2c1N` are 3.5 µM, 6.4 µM and 6 µM.
Turning to `COC(=O)c1sc2cc(Nc3ccc4[nH]ccc4c3)cnc2c1N`, the GI50 turned out to be 17.3 µM in experiment [1], 15.8 µM in the experiment with NCI-H460 and 18.1 µM with MCF7.
In the same order, the values of `COC(=O)c1sc2cc(Nc3nccc4ccccc34)cnc2c1N` are more than 150 µM, more than 150 µM and more than 150 µM.
In the same order, the values of `COC(=O)c1sc2cc(Nc3ccccn3)cnc2c1N` are more than 150 µM, more than 150 µM and more than 150 µM.
For `COC(=O)c1sc2cc(Nc3cccnc3)cnc2c1N`, in that order: more than 150 µM, 49.4 µM and 82.4 µM.
For `COC(=O)c1sc2cc(Nc3ncccn3)cnc2c1N`, the GI50 (in experiment [1]; in the experiment with NCI-H460; in the experiment on MCF7) was more than 150 µM in each case.
Consider `COc1cccc2c1C(=O)c1c(O)c3c(c(O)c1C2=O)C[C@@](O)(C(=O)CO)C[C@@H]3O[C@H]1C[C@H](N)[C@H](O)[C@H](C)O1` [DOXORUBICIN], for which the GI50 in experiment [1] is 0.13 µM; with NCI-H460, 0.0356 µM; with MCF7 it was 0.0433 µM.
